# Experimental data published in ChEMBL document CHEMBL2086380 (J Med Chem, 2012).
# Calls of active or inactive are those of the source. The rule behind the calls is not given here.
# Columns and labels:
# [1] = biological target: T1, Dual specificity mitogen-activated protein kinase kinase 1 (Homo sapiens, UniProt Q02750); test: Inhibition of MEK1-mediated ERK1 phosphorylation after 30 mins by HTRF assay
# [2] = Permeability from basal to apical side of MDCK cells; assay type: ADME, cell-based, Canis lupus familiaris; details: dog, read-out: permeability
# Method in brief: (§1)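 MDCK monolayer permeability measured in A→B and B→A directions, expressed as ×10⁻⁶ cm/s; efflux ratio taken as B:A over A:B.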
# [3] = Ratio of EC50 for human A375 cells to IC50 for MEK1-mediated ERK1 phosphorylation; design: species or system A-375
# [4] = biological target: T1, Dual specificity mitogen-activated protein kinase kinase 1; test: Inhibition of MEK1-mediated ERK1 phosphorylation in human A375 cells after 2 hrs by immunofluorescence high content imaging
# [5] = Efflux ratio of permeability from basal to apical to apical to basal side of MDCK cells; assay type: ADME, cell-based, Canis lupus familiaris; details: dog; method in brief: as §1
# [6] = Permeability from apical to basal side of MDCK cells; assay type: ADME, cell-based, Canis lupus familiaris; details: dog, read-out: permeability; method in brief: as §1
# [7] = Ratio of EC50 for human HCT116 cells to IC50 for MEK1-mediated ERK1 phosphorylation; design: species or system HCT-116
# A-375 [8] = test: Antiproliferative activity against human A375 cells after 72 hrs by CellTiterGlo assay; details: A-375, 72 h
# HCT-116 [9] = test: Antiproliferative activity against human HCT116 cells after 72 hrs by CellTiterGlo assay; details: HCT-116, 72 h
# [10] = biological target: T1, Dual specificity mitogen-activated protein kinase kinase 1; test: Inhibition of MEK1-mediated ERK1 phosphorylation in human HCT116 cells after 2 hrs by immunofluorescence high content imaging
# [11] = Half life in rat at 1 mg/kg, iv; assay type: ADME, organism-based; design: dose 1 mg/kg, route intravenous; details: in vivo
# [12] = Oral bioavailability in rat at 5 mg/kg; assay type: ADME, organism-based; details: in vivo
# Method in brief: (§2)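 Oral PK: rat dosed 5 mg/kg PO as solution; mouse dosed 25 mg/kg PO as suspension. Plasma AUC (μM·h) and bioavailability F (%) determined.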
# [13] = Clearance in rat at 1 mg/kg, iv; assay type: ADME, organism-based; design: dose 1 mg/kg, route intravenous; details: in vivo
# [14] = AUC in rat at 1 mg/kg, iv; assay type: ADME, organism-based; design: dose 1 mg/kg, route intravenous; details: plasma
# Rattus norvegicus [15] = species: Rattus norvegicus; test: Unbound clearance in rat; assay type: ADME, organism-based; details: in vivo
# [16] = AUC in rat at 5 mg/kg, po; assay type: ADME, organism-based; design: dose 5 mg/kg, route oral; details: plasma; method in brief: as §2
# [17] = Plasma protein binding in rat; assay type: ADME, cell-free; details: read-out: PPB (converted)
# [18] = Volume of distribution at steady state in rat at 1 mg/kg, iv; assay type: ADME, organism-based; design: dose 1 mg/kg, route intravenous; details: in vivo, read-out: Vdss
# Rattus norvegicus [19] = test: Unbound AUC in po dosed rat; assay type: ADME, organism-based; details: in vivo
# Mus musculus [20] = test: Oral bioavailability in mouse at 25 mg/kg; assay type: ADME, organism-based; details: in vivo; method in brief: as §2
# [21] = Clearance in mouse at 1 mg/kg, iv; assay type: ADME, organism-based; design: dose 1 mg/kg, route intravenous; details: in vivo
# HCT-116 [22] = test: Antitumor activity against human HCT116 cells xenografted in nude nu/nu mouse assessed as tumor growth inhibition at 5 mg/kg, po administered QD for 3 weeks relative to vehicle-treated control; assay type: functional
# Method in brief: (§3)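 HCT116 colorectal xenografts in nude mice; animals randomized, dosed orally once daily for 3 weeks at 5, 25 or 75 mg/kg vs vehicle. Tumor volume and body weight tracked; animals euthanized at tumor volume >2000 mm³ or body weight loss >20%.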
# [23] = Solubility of the compound in fasted state simulated intestinal fluid; assay type: physicochemical
# Method in brief: (§4)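 Solubility measured in aqueous buffer at pH 6.5 and in fasted-state simulated intestinal fluid (FASSIF), expressed in […].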
# Rattus norvegicus [24] = test: Drug metabolism in rat assessed as hydroxamate cleavage at 5 mg/kg, po; assay type: ADME, organism-based; design: dose 5 mg/kg, route oral; details: in vivo
# Mus musculus [25] = test: (§5) AUC in mouse at 1 mg/kg, iv; assay type: ADME, organism-based, Plasma; design: dose 1 mg/kg, route intravenous; details: in vivo
# [26] = Half life in mouse at 1 mg/kg, iv; assay type: ADME, organism-based; design: dose 1 mg/kg, route intravenous; details: in vivo
# [27] = Plasma protein binding in mouse; assay type: ADME, cell-free; details: read-out: PPB (converted)
# Mus musculus [28] = test: Toxicity in nude nu/nu mouse bearing human HCT116 xenograft assessed as body weight loss at 5 mg/kg, po administered QD for 3 weeks relative to vehicle-treated; assay type: organism-based; design: dose 5 mg/kg, route oral; details: in vivo, 504 h; method in brief: as §3
# [29] = Half life in mouse at 25 mg/kg, po; assay type: ADME, organism-based; design: dose 25 mg/kg, route oral; details: in vivo
# [30] = Solubility of the compound at pH 6.5; assay type: physicochemical; details: buffer; method in brief: as §4
# Rattus norvegicus [31] = test: Drug metabolism in rat assessed as glucuronidation at 5 mg/kg, po; assay type: ADME, organism-based; design: dose 5 mg/kg, route oral; details: in vivo
# HCT-116 [32] = test: Antitumor activity against human HCT116 cells xenografted in nude nu/nu mouse assessed as tumor growth inhibition at 25 and 75 mg/kg, po administered QD for 3 weeks relative to vehicle-treated; assay type: functional, organism-based; design: dose 75 mg/kg; method in brief: as §3
# Mus musculus [33] = test: (§6) AUC in mouse at 25 mg/kg, po; assay type: ADME, organism-based, Plasma; design: dose 25 mg/kg, route oral; details: in vivo; method in brief: as §2
# Mus musculus [34] = test: Inhibition of MEK-mediated ERK1/2 Thr185/Tyr187 phosphorylation in human HCT116 cells xenografted in nude nu/nu mouse at 25 mg/kg, po administered as single dose after 8 hrs relative to vehicle-treated control; assay type: functional; details: HCT-116, 8 h
# [35] = Volume of distribution at steady state in mouse at 1 mg/kg, iv; assay type: ADME, organism-based; design: dose 1 mg/kg, route intravenous; details: in vivo, read-out: Vdss
# Mus musculus [36] = test: Toxicity in nude nu/nu mouse bearing human HCT116 xenograft assessed as body weight loss at 75 mg/kg, po administered QD for 3 weeks relative to vehicle-treated; assay type: organism-based; design: dose 75 mg/kg, route oral; details: in vivo, 504 h; method in brief: as §3
# A-375 [37] = test: Ratio of EC50 for human HCT116 cells to EC50 for human A375 cells; assay type: functional
# [38] = as §5; assay type: ADME, organism-based, Plasma; design: dose 1 mg/kg, route intravenous; details: plasma
# [39] = as §6; assay type: ADME, organism-based, Plasma; design: dose 25 mg/kg, route oral; details: plasma; method in brief: as §2
# Cytochrome P450 2C19 = Cytochrome P450 2C19 (Homo sapiens, UniProt P33261); test: Inhibition of CYP2C19; assay type: ADME
# Sequence of Cytochrome P450 2C19 (P33261 whole entry): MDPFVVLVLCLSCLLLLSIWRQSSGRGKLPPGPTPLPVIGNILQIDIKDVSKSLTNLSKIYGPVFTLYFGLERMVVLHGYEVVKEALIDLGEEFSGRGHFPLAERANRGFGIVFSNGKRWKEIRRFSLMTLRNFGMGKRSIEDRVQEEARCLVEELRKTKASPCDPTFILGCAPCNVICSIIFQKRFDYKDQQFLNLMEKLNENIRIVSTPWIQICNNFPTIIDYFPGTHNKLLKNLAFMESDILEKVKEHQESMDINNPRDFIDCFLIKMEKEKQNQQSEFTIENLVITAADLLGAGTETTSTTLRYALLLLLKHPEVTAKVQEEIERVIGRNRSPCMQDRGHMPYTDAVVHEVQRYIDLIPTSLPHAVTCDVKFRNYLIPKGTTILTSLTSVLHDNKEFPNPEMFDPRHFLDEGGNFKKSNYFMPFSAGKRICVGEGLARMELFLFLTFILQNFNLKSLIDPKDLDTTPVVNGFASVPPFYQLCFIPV
# Cytochrome P450 2C9 = Cytochrome P450 2C9 (Homo sapiens, UniProt P11712); test: Inhibition of CYP2C9; assay type: ADME
# Sequence of Cytochrome P450 2C9 (P11712 whole entry): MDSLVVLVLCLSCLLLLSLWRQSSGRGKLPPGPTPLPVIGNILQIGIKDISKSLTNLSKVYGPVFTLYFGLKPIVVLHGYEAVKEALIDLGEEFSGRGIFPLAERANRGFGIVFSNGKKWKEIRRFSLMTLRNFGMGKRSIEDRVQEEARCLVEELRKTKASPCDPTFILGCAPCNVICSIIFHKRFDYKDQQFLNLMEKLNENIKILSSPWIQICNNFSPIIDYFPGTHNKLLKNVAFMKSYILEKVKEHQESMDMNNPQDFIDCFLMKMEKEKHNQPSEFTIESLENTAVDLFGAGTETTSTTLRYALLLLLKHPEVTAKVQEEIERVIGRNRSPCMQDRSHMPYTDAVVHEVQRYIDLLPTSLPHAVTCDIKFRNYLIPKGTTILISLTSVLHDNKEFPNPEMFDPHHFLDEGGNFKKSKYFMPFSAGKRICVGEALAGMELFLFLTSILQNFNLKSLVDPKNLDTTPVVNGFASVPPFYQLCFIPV
# T1 sequence (Q02750 whole entry): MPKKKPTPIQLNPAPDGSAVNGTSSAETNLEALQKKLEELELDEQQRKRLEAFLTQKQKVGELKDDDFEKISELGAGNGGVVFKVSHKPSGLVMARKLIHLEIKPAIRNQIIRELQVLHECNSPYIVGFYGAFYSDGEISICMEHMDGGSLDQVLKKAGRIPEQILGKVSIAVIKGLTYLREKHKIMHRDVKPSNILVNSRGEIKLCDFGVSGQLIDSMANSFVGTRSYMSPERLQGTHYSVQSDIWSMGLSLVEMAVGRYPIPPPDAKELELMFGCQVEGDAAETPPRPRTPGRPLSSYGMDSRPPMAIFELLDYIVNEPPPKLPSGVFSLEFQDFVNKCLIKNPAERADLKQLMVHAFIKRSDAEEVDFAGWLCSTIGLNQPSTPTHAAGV
smiles,measurement,setting,value
O=C(NOC[C@H](O)CO)c1ccc2[nH]ncc2c1Nc1ccc(I)cc1F,IC50,[1],0.015 µM
same,Papp B→A,[2],71 nm/s
same,Ratio,[3],0.8
same,EC50,[4],0.0037 µM
same,efflux ratio,[5],3.5
same,Papp A→B,[6],20 nm/s
same,Ratio,[7],2
same,EC50,A-375 [8],0.012 µM
same,EC50,HCT-116 [9],0.031 µM
same,EC50,[10],0.0004 µM
O=C(NCCCO)c1ccc2[nH]ncc2c1Nc1ccc(I)cc1F,IC50,[1],> 10 µM
O=C(NOC[C@H](O)CO)c1oc2ccncc2c1Nc1ccc(I)cc1F,EC50,A-375 [8],0.264 µM
same,EC50,HCT-116 [9],0.314 µM
O=C(NOC[C@H](O)CO)c1ccc2cnsc2c1Nc1ccc(I)cc1F,half-life,[11],1.6 h
same,IC50,[1],0.02 µM
same,bioavailability,[12],51%
same,Ratio,[3],0.47
same,clearance,[13],0.9 L/h/kg
same,EC50,[4],0.0011 µM
same,Ratio,[7],2.9
same,AUC,[14],2200 nM·h
same,CL free,Rattus norvegicus [15],112.5 L/h/kg
same,EC50,A-375 [8],0.01 µM
same,AUC,[16],5700 nM·h
same,fraction unbound,[17],0.008
same,Vd,[18],0.97 L/kg
same,EC50,HCT-116 [9],0.062 µM
same,fAUC,Rattus norvegicus [19],46 nM·h
same,EC50,[10],0.0009 µM
O=C(NOCCO)c1ccc2[nH]ncc2c1Nc1ccc(I)cc1F,half-life,[11],1.4 h
same,F,Mus musculus [20],94%
same,clearance,[21],5.28 L/h/kg
same,inhibition in vivo at 5 mg/kg,"HCT-116 [22]; HCT-116, 504 h, read-out: GI",94%
same,solubility,[23],0.18 mg/mL
same,bioavailability,[12],21%
same,Papp B→A,[2],138 nm/s
same,Drug metabolism,Rattus norvegicus [24],Active
same,AUC,Mus musculus [25],410 nM·h
same,half-life,[26],0.6 h
same,clearance,[13],2.16 L/h/kg
same,fraction unbound,[27],0.03
same,Activity,Mus musculus [28],Non-toxic
same,half-life,[29],2.9 h
same,Papp A→B,[6],99 nm/s
same,solubility,[30],0.08 mg/mL
same,Drug metabolism,Rattus norvegicus [31],Active
same,growth inhibition (GI),HCT-116 [32],Active
same,AUC,[14],1010 nM·h
same,AUC,Mus musculus [33],1960 nM·h
same,CL free,Rattus norvegicus [15],55.4 L/h/kg
same,EC50,A-375 [8],0.002 µM
same,inhibition in vivo at 25 mg/kg,Mus musculus [34],70%
same,AUC,[16],1060 nM·h
same,fraction unbound,[17],0.039
same,Vd,[18],2.4 L/kg
same,Vd,[35],2 L/kg
same,EC50,HCT-116 [9],0.016 µM
same,fAUC,Rattus norvegicus [19],40 nM·h
same,Activity,Mus musculus [36],10%
O=C(NOCC1CC1)c1ccc2[nH]ncc2c1Nc1ccc(I)cc1F,EC50,A-375 [8],0.009 µM
same,EC50,HCT-116 [9],0.127 µM
CCONC(=O)c1ccc2[nH]ncc2c1Nc1ccc(I)cc1F,IC50,[1],0.093 µM
same,EC50,[4],0.0024 µM
same,EC50,A-375 [8],0.0049 µM
same,EC50,HCT-116 [9],0.132 µM
same,EC50,[10],0.0013 µM
C[C@H](O)CONC(=O)c1oc2c(F)cncc2c1Nc1ccc(I)cc1F,F,Mus musculus [20],173%
same,clearance,[21],0.462 L/h/kg
same,Activity,HCT-116 [22],Active
same,IC50,[1],0.035 µM
same,Ratio EC50,A-375 [37],8
same,AUC,[38],4420 nM·h
same,half-life,[26],2.3 h
same,Ratio,[3],0.65
same,EC50,[4],0.0072 µM
same,fraction unbound,[27],0.016
same,Ratio,[7],5
same,AUC,[39],192000 nM·h
same,EC50,A-375 [8],0.023 µM
same,Vd,[35],0.71 L/kg
same,EC50,HCT-116 [9],0.175 µM
same,EC50,[10],0.004 µM
O=C(NOCCO)c1ccc2[nH]ncc2c1Nc1ccc(Br)cc1F,half-life,[11],0.36 h
same,IC50,[1],0.125 µM
same,bioavailability,[12],34%
same,Ratio EC50,A-375 [37],8
same,Ratio,[3],0.15
same,clearance,[13],3.24 L/h/kg
same,EC50,[4],0.0064 µM
same,Ratio,[7],1.5
same,AUC,[14],750 nM·h
same,EC50,A-375 [8],0.019 µM
same,AUC,[16],1290 nM·h
same,fraction unbound,[17],0.035
same,Vd,[18],1.5 L/kg
same,EC50,HCT-116 [9],0.193 µM
same,EC50,[10],0.0034 µM
O=C(NOCCO)c1ccc2cnsc2c1Nc1ccc(I)cc1F,inhibition (INH),Cytochrome P450 2C19,Not Active
same,EC50,A-375 [8],0.007 µM
same,inhibition (INH),Cytochrome P450 2C9,Not Active
same,EC50,HCT-116 [9],0.044 µM
